Columns and labels:
[1] = folding enthalpy; higher = less favourable; fluorescence melt of hairpins on a sequencing array, two-state fit; settings: sodium 0.088 M
Procedure, shortened: (§1)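 In 50 mM Na-HEPES pH 8.0 containing 25 mM NaCl, hairpins from the library on a sequenced MiSeq flow cell were imaged for Cy3 fluorescence at 2.5 °C steps up to 60 °C, with Cy3 and quencher oligos annealed. After normalisation to pre-quench Cy3 and to control constructs, two-state fits with bootstrapping gave melting temperature and folding enthalpy. Four replicates were combined by inverse-variance weighting, and fitted temperatures were shifted up by 9.35 °C to match UV melts.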

[2] = melting temperature; fluorescence melt of hairpins on a sequencing array, two-state fit, raised by 9.35 °C to match UV melts; settings: sodium 0.088 M
Procedure, shortened: as §1

Sequence | folding enthalpy [1] | Tm [2]
GGAATCGGAAACGGTTTC (.((.((....)).)).) | -26.3 kcal/mol | 32.4 °C
GCGTACGAAAGTAAACGC ((((((....)))..))) | -34.5 kcal/mol | 51.9 °C
GCTCAACGAAAGTTTAGC (((.(((....))).))) | -28.2 kcal/mol | 44.5 °C
GGTAGCGAAAGCTCAACC ((((((....)))..))) | -13.7 kcal/mol | 34.9 °C
GGATGCGAAAGCATTTCC ((((((....)))..))) | -11.1 kcal/mol | 38.8 °C
GTTGTGGGAAACCACAAC (((((((....))))))) | -46 kcal/mol | 63.1 °C
GTGGGCGGAAACGCCTGC (..((((....))))..) | -13.2 kcal/mol | 47 °C
GCCACGGGAAACCGCAGC ((..(((....)))..)) | -17.4 kcal/mol | 34.1 °C
GTCTGGTCGAAAGACGAC (((..(((....)))))) | -17.2 kcal/mol | 41.5 °C
GGAGCTGGAAACAGCCCC ((.((((....)))).)) | -24.2 kcal/mol | 54.3 °C
GACCACGGAAACGTGATC ((.((((....)))).)) | -19.9 kcal/mol | 43.3 °C
GGTCGCGAAAGCGTTACC ((((((....)))..))) | -14.6 kcal/mol | 41.4 °C
GTTCTGACGAAAGTCAAC (((..(((....)))))) | -8.85 kcal/mol | 25.2 °C
GAACACGAAAGTGTGTTC ((((((....)))..))) | -17.8 kcal/mol | 50 °C
GCTACGCGAAAGCATAGC ((((.((....)).)))) | -28 kcal/mol | 53.9 °C
GGGCACGGAAACATGCCC (((((.(....).))))) | -37.6 kcal/mol | 51.5 °C
GCAATCGAAAGATTTTGC ((((((....)))..))) | -14.8 kcal/mol | 28.8 °C
GGTTAGGGAAACCTGACC (((.(((....))).))) | -33 kcal/mol | 48 °C
GTGTCGAAAGACAC (((((....))))) | -25.7 kcal/mol | 68 °C
GCTTGAGCGAAAGCTAGC (((..(((....)))))) | -13.9 kcal/mol | 47.8 °C
ATCAGTGAGAAATCACTGAA .................... | -14.1 kcal/mol | 46.2 °C
GTCCCCGGAAACGGGAAC ((.((((....)))).)) | -15.1 kcal/mol | 46.4 °C
GATCGAAACTCGATC ((((((...)))))) | -30.4 kcal/mol | 50.2 °C

Sequence | folding enthalpy [1] | Tm [2]
GGCACCGGAAACAGCGCC (((.(.(....).).))) | -22.1 kcal/mol | 34.5 °C
GATCCAGACTTGGATC ((((((....)))))) | -35 kcal/mol | 56.1 °C
GTCCTAGGAAACTGGGAC ((((.((....)).)))) | -37.8 kcal/mol | 49.4 °C
GCTCCATCGAAAGATAGC (((..(((....)))))) | -10.7 kcal/mol | 24.6 °C
GCGTAGGAACGC ((((....)))) | -16.3 kcal/mol | 49.2 °C
CGAGAACGGAAACGTTCG (((..(((....)))))) | -25.3 kcal/mol | 52.9 °C
GATCTGCCTTCAGATC ((((((....)))))) | -30.7 kcal/mol | 49 °C
GTGACCTCGAAAGAGCAC (((..(((....)))))) | -14.8 kcal/mol | 30.9 °C
GTTTTGGGAAACTGAAAC ((((..(....)..)))) | -12.2 kcal/mol | 31.4 °C
GGGCTGGGAAACCGGTCC ((.(.((....)).).)) | -44.6 kcal/mol | 49.2 °C
GCAGTACGAAAGTATGC (((.(((....)))))) | -31.3 kcal/mol | 48.4 °C
GGCTTTGGAAACGAAGCC (((((.(....).))))) | -43.6 kcal/mol | 54 °C
GCTCGCGAAAGCGGCAGC ((((((....)))..))) | -12.2 kcal/mol | 48.9 °C
GATCAGCGCGCTGATC ((((((....)))))) | -43 kcal/mol | 67.4 °C
GATCAACGTGTTGATC ((((((....)))))) | -60.2 kcal/mol | 57.4 °C
GATGTTGGAAACAATGTC ((..(((....)))..)) | -17.1 kcal/mol | 31.1 °C
GCTATGCGAAAGCAGCGC ((..(((....)))..)) | -18.9 kcal/mol | 54.2 °C
GGTGGTGGAAACACCGTC (..((((....))))..) | -22.8 kcal/mol | 55.5 °C
GTCACGGGAAACCGTGGC (.(((((....))))).) | -19 kcal/mol | 62.7 °C
GGGGGCGAAAGCCTCCCC ((((((....)))..))) | -11.5 kcal/mol | 61.4 °C
GCTAGTACGAAAGTAAGC (((..(((....)))))) | -14.7 kcal/mol | 28.2 °C
GCCCACGGAAACGTAGGC (((.(((....))).))) | -30.6 kcal/mol | 48.4 °C
GCGAGGCGAAAGCATAGC ((.(.((....)).).)) | -21.2 kcal/mol | 55.6 °C
